Experiment [1] has as its target T1, Type-2 angiotensin II receptor (Rattus norvegicus, UniProt P35351).
T1 sequence (P35351 whole entry): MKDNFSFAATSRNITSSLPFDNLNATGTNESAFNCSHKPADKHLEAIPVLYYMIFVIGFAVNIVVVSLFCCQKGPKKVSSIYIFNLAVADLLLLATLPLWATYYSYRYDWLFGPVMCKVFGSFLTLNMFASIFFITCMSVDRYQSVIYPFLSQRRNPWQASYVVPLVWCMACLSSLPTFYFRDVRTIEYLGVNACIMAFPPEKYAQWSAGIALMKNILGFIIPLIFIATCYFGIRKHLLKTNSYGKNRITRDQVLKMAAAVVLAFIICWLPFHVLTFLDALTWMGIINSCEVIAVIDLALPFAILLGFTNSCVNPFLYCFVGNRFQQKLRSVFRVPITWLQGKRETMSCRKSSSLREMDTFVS
Put plainly: In vitro inhibitory activity against angiotensin II rat midbrain AT2 receptor using radioligand [125I]-Sar Ile-AII. In short, it runs like this:
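Dithiothreitol ([…]) was added to the assay mixture to abolish residual AT1 binding. Tubes were run in duplicate, and IC50 came from nonlinear regression of displacement curves.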

The target of experiment [2] is T2, Type-1 angiotensin II receptor (Oryctolagus cuniculus, UniProt P34976).
T2 sequence (P34976 whole entry): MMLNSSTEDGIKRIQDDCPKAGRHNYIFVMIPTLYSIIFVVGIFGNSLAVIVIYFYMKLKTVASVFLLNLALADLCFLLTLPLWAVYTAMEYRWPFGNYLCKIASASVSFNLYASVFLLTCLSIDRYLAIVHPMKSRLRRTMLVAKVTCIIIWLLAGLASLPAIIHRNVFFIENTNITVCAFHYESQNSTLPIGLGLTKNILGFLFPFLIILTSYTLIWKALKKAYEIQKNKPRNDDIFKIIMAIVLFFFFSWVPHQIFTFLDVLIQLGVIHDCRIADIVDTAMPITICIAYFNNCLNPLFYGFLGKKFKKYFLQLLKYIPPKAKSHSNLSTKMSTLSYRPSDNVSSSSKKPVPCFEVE
In words: In vitro inhibitory activity against angiotensin II rabbit aorta AT1 receptor using radioligand [125I]-Sar Ile-AII. The format is tissue-based.

Some results are limits rather than exact numbers.

The term IC50 denotes the concentration that inhibits the measured activity by half. As to `CCCCc1nn(-c2ccccc2C(F)(F)F)c(=O)n1Cc1ccc(-c2ccccc2S(=O)(=O)NC(=O)COCC)cc1`, the IC50 is 0.38 µM in experiment [1] and 0.00075 µM in experiment [2].
For `CCCCc1nn(-c2ccccc2C(F)(F)F)c(=O)n1Cc1ccc(-c2ccccc2S(=O)(=O)NC(=O)c2c(C)cccc2C)cc1`, the IC50 is 0.19 µM in experiment [1] and 0.0059 µM in experiment [2].
The corresponding values for `CCCCc1nn(-c2ccccc2C(F)(F)F)c(=O)n1Cc1ccc(-c2ccccc2S(=O)(=O)NC(=O)c2ccc(C(F)(F)F)cc2)cc1` are 1.4 µM and 0.0038 µM.
The corresponding values for `CCCCc1nn(-c2ccccc2C(F)(F)F)c(=O)n1Cc1ccc(-c2ccccc2S(=O)(=O)NC(=O)C2CCCC2)cc1` are 0.082 µM and 0.00032 µM.
The corresponding values for `CCCCc1nn(-c2ccccc2C(F)(F)F)c(=O)n1Cc1ccc(-c2ccccc2S(=O)(=O)NC(=O)C2(C)CC2)cc1` are 0.076 µM and 0.0008 µM.
As for `CCCCc1nn(-c2ccccc2C(F)(F)F)c(=O)n1Cc1ccc(-c2ccccc2S(=O)(=O)NC(=O)c2sccc2C)cc1`, the IC50 in experiment [1] is 0.08 µM; in experiment [2], 0.00081 µM.
Regarding `CCCCc1nn(-c2ccccc2C(F)(F)F)c(=O)n1Cc1ccc(-c2ccccc2S(=O)(=O)NC(=O)c2oc(C)cc2C)cc1`, the IC50 in experiment [1] is 0.055 µM; in experiment [2] it was 0.00022 µM.
The corresponding values for `CCCCc1nn(-c2ccccc2C(F)(F)F)c(=O)n1Cc1ccc(-c2ccccc2S(=O)(=O)NC(=O)c2cccnc2Cl)cc1` are 0.52 µM and 0.001 µM.
The corresponding values for `CCCCc1nn(-c2ccccc2Cl)c(=O)n1Cc1ccc(-c2ccccc2S(=O)(=O)NC(=O)c2ccccc2)cc1` are 0.59 µM and 0.0014 µM.
`CCCCc1nn(-c2ccccc2Cl)c(=O)n1Cc1ccc(-c2ccccc2S(=O)(=O)NC(=O)C(F)(F)F)cc1` yielded an IC50 in experiment [1] of 0.45 µM.
Take `CCCCc1nn(-c2ccccc2C(F)(F)F)c(=O)n1Cc1ccc(-c2ccccc2S(=O)(=O)NC(=O)Cc2ccccc2)cc1`: the IC50 in experiment [1] turned out to be 0.24 µM; in experiment [2], 0.0016 µM.
In turn, `CCCCc1nn(-c2ccccc2Cl)c(=O)n1Cc1ccc(-c2ccccc2S(=O)(=O)NC(C)=O)cc1` returned an IC50 in experiment [1] greater than 1 µM.
For the compound `CCCCc1nn(-c2ccccc2C(F)(F)F)c(=O)n1Cc1ccc(-c2ccccc2S(=O)(=O)NC(=O)c2ccccc2F)cc1`, the IC50 came to 0.053 µM in experiment [1] and 0.00013 µM in experiment [2].
Take `CCCCc1nn(-c2ccccc2C(F)(F)F)c(=O)n1Cc1ccc(-c2ccccc2S(=O)(=O)NS(=O)(=O)c2ccccc2)cc1`: the IC50 in experiment [1] was determined as 2.4 µM; in experiment [2], 0.0002 µM.
The corresponding values for `CCCCc1nn(-c2ccccc2C(F)(F)F)c(=O)n1Cc1ccc(-c2ccccc2S(=O)(=O)NC(=O)C2(C)CC2(Cl)Cl)cc1` (stereo not drawn) are 0.12 µM and 0.00037 µM.
On to `CCCCc1nn(-c2ccccc2C(F)(F)F)c(=O)n1Cc1ccc(-c2ccccc2S(=O)(=O)NC(=O)c2ccccc2Br)cc1`, for which the IC50 worked out at 0.045 µM in experiment [1] and 0.0004 µM in experiment [2].
As to `CCCCc1nn(-c2ccccc2C(F)(F)F)c(=O)n1Cc1ccc(-c2ccccc2S(=O)(=O)NC(=O)c2cc(Cl)sc2Cl)cc1`, the IC50 worked out at 0.087 µM in experiment [1] and 0.0026 µM in experiment [2].
The corresponding values for `CCCCc1nn(-c2ccccc2C(F)(F)F)c(=O)n1Cc1ccc(-c2ccccc2S(=O)(=O)NC(=O)c2ccc(C)o2)cc1` are 0.15 µM and 0.0004 µM.
With `CCCCc1nn(-c2ccccc2C(F)(F)F)c(=O)n1Cc1ccc(-c2ccccc2S(=O)(=O)NC(=O)OCC)cc1`, the IC50 in experiment [1] came to 0.075 µM; in experiment [2] it was 0.0022 µM.
The corresponding values for `CCCCc1nn(-c2ccccc2C(F)(F)F)c(=O)n1Cc1ccc(-c2ccccc2S(=O)(=O)NC(=O)C(c2ccccc2)c2ccccc2)cc1` are 0.32 µM and 0.0028 µM.
The corresponding values for `CCCCCCCC(=O)NS(=O)(=O)c1ccccc1-c1ccc(Cn2c(CCCC)nn(-c3ccccc3C(F)(F)F)c2=O)cc1` are 0.45 µM and 0.0029 µM.
As for `CCCCc1nn(-c2ccccc2C(F)(F)F)c(=O)n1Cc1ccc(-c2ccccc2S(=O)(=O)NC(=O)c2ccoc2)cc1`, the IC50 in experiment [1] came to 0.7 µM; in experiment [2] it was 0.0039 µM.
Take `CCCCc1nn(-c2ccccc2C(F)(F)F)c(=O)n1Cc1ccc(-c2ccccc2S(=O)(=O)NC(=O)C(C)(C)C)cc1`: the IC50 in experiment [1] came out at 0.16 µM; in experiment [2], 0.0013 µM.
As for `CCCCc1nn(-c2ccccc2C(F)(F)F)c(=O)n1Cc1ccc(-c2ccccc2S(=O)(=O)NC(=O)c2cccc(Cl)c2)cc1`, the concentration for half-maximal inhibition (IC50) in experiment [1] turned out to be 0.15 µM; in experiment [2] it was 0.0024 µM.
The corresponding values for `CCCCc1nn(-c2ccccc2C(F)(F)F)c(=O)n1Cc1ccc(-c2ccccc2S(=O)(=O)NC(=O)C2CCC2)cc1` are 0.1 µM and 0.00084 µM.
The corresponding values for `CCCCc1nn(-c2ccccc2C(F)(F)F)c(=O)n1Cc1ccc(-c2ccccc2S(=O)(=O)NC(=O)c2ccc(C)s2)cc1` are 0.19 µM and 0.00064 µM.
The corresponding values for `CCCCc1nn(-c2ccccc2C(F)(F)F)c(=O)n1Cc1ccc(-c2ccccc2S(=O)(=O)NC(=O)c2ccccc2-c2ccccc2)cc1` are 0.33 µM and 0.0006 µM.
In the case of `CCCCc1nn(-c2ccccc2C(F)(F)F)c(=O)n1Cc1ccc(-c2ccccc2S(=O)(=O)NC(=O)c2sccc2Br)cc1`, the figures for the IC50 in experiment [1] and in experiment [2] were 0.043 µM and 0.00072 µM, respectively.
Consider `CCCCc1nn(-c2ccccc2C(F)(F)F)c(=O)n1Cc1ccc(-c2ccccc2S(=O)(=O)NC(=O)c2ccc(OC)cc2)cc1`, for which the results for the IC50 in experiment [1] and in experiment [2] were 0.5 µM and 0.00074 µM, respectively.
The corresponding values for `CCCCc1nn(C(C)C)c(=O)n1Cc1ccc(-c2ccccc2S(=O)(=O)NC(=O)c2ccccc2)cc1` are 4.6 µM and 0.007 µM.
The corresponding values for `CCCCc1nn(-c2ccccc2C(F)(F)F)c(=O)n1Cc1ccc(-c2ccccc2S(=O)(=O)NC(=O)c2cccn2C)cc1` are 0.5 µM and 0.0016 µM.
The corresponding values for `CCCCc1nn(-c2ccccc2C(F)(F)F)c(=O)n1Cc1ccc(-c2ccccc2S(=O)(=O)NC(=O)c2ccoc2C)cc1` are 0.11 µM and 0.003 µM.
For `CCCCc1nn(-c2ccccc2C(F)(F)F)c(=O)n1Cc1ccc(-c2ccccc2S(=O)(=O)NC(=O)CCOC)cc1`, the IC50 in experiment [1] came to 0.27 µM; in experiment [2], 0.002 µM.
Turning to `CCCCc1nn(-c2ccccc2C(F)(F)F)c(=O)n1Cc1ccc(-c2ccccc2S(=O)(=O)NC(=O)C2CCCO2)cc1` (stereo not drawn), the IC50 worked out at 0.18 µM in experiment [1] and 0.0043 µM in experiment [2].
The corresponding values for `CCCCc1nn(-c2ccccc2C(F)(F)F)c(=O)n1Cc1ccc(-c2ccccc2S(=O)(=O)NC(=O)c2occ(Cl)c2Cl)cc1` are 0.025 µM and 0.00019 µM.
The corresponding values for `CCCCc1nn(-c2ccccc2C(F)(F)F)c(=O)n1Cc1ccc(-c2ccccc2S(=O)(=O)NC(=O)c2ccc(Cl)s2)cc1` are 0.26 µM and 0.0013 µM.
The compound `CCCCc1nn(-c2ccccc2C(F)(F)F)c(=O)n1Cc1ccc(-c2ccccc2S(=O)(=O)NC(=O)c2cc3ccccc3o2)cc1.CCOCC` displayed an IC50 in experiment [2] of 0.00017 µM.
With `CCCCc1nc(Cl)c(C(=O)O)n1Cc1ccc(-c2ccccc2-c2nn[nH]n2)cc1` [CARBOXYLIC ACID METABOLITE], in experiment [1], the IC50 is greater than 50 µM.
For `CCCCc1nn(-c2ccccc2Cl)c(=O)n1Cc1ccc(-c2ccccc2S(=O)(=O)NC(C)(C)C)cc1`, the IC50 in experiment [1] turned out to be 11 µM.

The values above are taken from ChEMBL document CHEMBL1127442, “Triazolinone biphenylsulfonamide derivatives as orally active angiotensin II antagonists with potent AT1 receptor affinity and enhanced AT2 affinity” (J Med Chem, 1994).
